A selection: hits, their analogues and other compounds. The true share with any hit is near 5.6%.
GRIN3A LBD mod = NR3A (human) ligand-binding domain modulation; NR3A LBD differential scanning fluorimetry, Tm shift; 0% = protein alone, 100% = glycine-bound protein; Tm shift relative to glycine control, % at 25 µM; hit rate 2.5% among 340,000;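 active = melting temperature shift of at least 10% of the positive control shift, at one fixed dose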
MPTP inh = permeability transition pore inhibition. hit rate 1.4% among 360,000. isolated mouse mitochondria, Ca2+ swelling absorbance, 30 min. inhibition, % at 10 µM;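 active = inhibition of 50% or more, scaled per plate between neutral and stimulator controls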;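 note: 0% = DMSO wells given calcium and 100% = 1 mM EGTA wells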
CHOP inh = CHOP inhibition in unfolded protein response | CHO-K1 CHOP-promoter luciferase, tunicamycin-induced, 15-18 h | AID 2732 | inhibition, % at 10 µM | hit rate 3.8% among 220,000;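 active = compounds that reduced the stress-induced luciferase reporter signal by more than about 70% of percent inhibition, limit read from the data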;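 note: 0% = tunicamycin plus vehicle and 100% = wells without tunicamycin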
XBP1 UPR activ = activators of adaptive arm of unfolded protein response (XBP1); CHO-XBP1 luciferase reporter, IRE1-XBP1 UPR activation, luminescence; percent of tunicamycin response, DMSO as zero; activation, % at 20 µM; hit rate 0.33% among 330,000; AID 463104;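 active = versus positive control, 20 µM dose yields 30% or more activation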;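 note: 100% = tunicamycin at 10 µg/mL and 0% = DMSO only wells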
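Material: CHO cell line with stable XBP1 luciferase reporter; schedule: 16-18 h cell attachment at 37 °C, then 6 h compound exposure; signal: glow luminescence from Steady-Glo reagent; medium: serum-containing F12 medium, 10% FBS; benchmarks: tunicamycin 10 µg/mL and vehicle-only wells; read-out: percent activation relative to tunicamycin reference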
UPR CHOP act = activators of apoptotic arm of unfolded protein response (CHOP); CHO-CHOP luciferase reporter, UPR activation, luminescence; percent of tunicamycin response over DMSO baseline; activation, % at 10 µM; hit rate 0.34% among 330,000;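 active = at 10 µM dose, activation of 40% or more, normalized to positive control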;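 note: 100% = tunicamycin at 10 µg/mL and 0% = DMSO alone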
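Dosing – one dose, 10 µM in 0.5% DMSO · System – CHO-CHOP cells, stable luciferase reporter of PERK-eIF2a-CHOP signalling · Input – 500 cells/well · Control set – tunicamycin 10 µg/mL final as positive, DMSO-only wells as negative · Timing – 6 h compound treatment, 37 °C · Measure – % activation vs tunicamycin · Technique – luminescence read with Steady-Glo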
aDG glyco act = alpha-DG glycosylation activation | Pro5-aDG cells, alpha-DG glycosylation AlphaScreen (IIH6); 0% Pro5, 100% B10-LARGE cell signal | activation, % at 10 µM | hit rate 0.22% among 360,000;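 active = activation of at least 8% versus controls, or a plate z-score of at least 8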;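 note: Pro5 are CHO cells carrying HIG-tagged alpha-DG that lacks glycosylation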
Rh123 counter = Rhodamine 123 counter-screen of mitochondrial pore hits. shares compounds with MPTP inh. isolated mitochondria, membrane potential, Rhodamine 123 fluorescence. inhibition, % at 10 µM. hit rate 78% among 5,000. AID 624504; in the data active = inhibition above about 22%;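 note: 0% = DMSO vehicle and 100% = positive control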
Active calls of the source: *; / = not tested or not shown.

SMILES	GRIN3A LBD mod	MPTP inh	CHOP inh	XBP1 UPR activ	UPR CHOP act	aDG glyco act	Rh123 counter
Cc1ccc(C)c(Oc2ncnc(N)c2[N+](=O)[O-])c1	0	1	-9	-2	0	0	/
COc1cccc(NC(=O)Cn2cc(C=O)c3ccccc32)c1	-2	1	/	-5	-2	0	/
O=C(NCCOc1ccccc1)c1cc(C(=O)NCCOc2ccccc2)cc([N+](=O)[O-])c1	-13	56*	40	-2	3	2	93*
O=C(Nc1cccc(Br)c1)c1ccc(CSc2ccccc2)cc1	30*	67*	-26	0	3	0	77*
Oc1ccc(-c2nc(-c3ccc(F)cc3)c(-c3ccncc3)[nH]2)cc1	-5	1	-11	-5	6	0	/
CCOc1cc(/C=C2\N=C(SCC)SC2=O)cc([N+](=O)[O-])c1OC(C)=O	6	104*	28	0	1	0	37*
CN(C)c1ccc2c(=O)cc[nH]c2c1	/	0	/	/	/	0	/
Cc1ccc(N(CCC#N)C(=O)COC(=O)c2ccccn2)cc1	-1	0	/	-5	1	0	/
O=C(COC(=O)c1ccc[n+]([O-])c1)Nc1ccc(Cl)cc1[N+](=O)[O-]	-3	2	/	-3	0	0	/
COc1ccc(N(CC(=O)Nc2ccc(F)c(Cl)c2)S(=O)(=O)c2c(C)noc2C)cc1	16*	69*	-5	-4	-1	0	78*
CC1CCN(S(=O)(=O)c2cnc[nH]2)CC1	-1	-3	/	-1	-2	0	/
COc1ccc(CNC(=O)c2c(O)c3cccc4c3n(c2=O)CCC4)cc1	-1	81*	36	/	/	0	-14
Cc1csc2ncnc(N3CCN(C(=S)Nc4ccc(F)cc4F)CC3)c12	3	82*	28	-5	1	0	75*
CC(C)C1C2CCC(C2)C1N (stereo unspecified)	/	/	-12	/	/	/	/
CCN(CC)S(=O)(=O)c1cc(NC(=O)CNc2cccc(S(=O)(=O)N3CCCC3)c2)ccc1C	-3	54*	/	-3	4	4	95*
Cc1cccc(Cn2nc(C(C)(C)C)cc2C(=O)Nc2ccc(F)cc2)c1	0	83*	52	0	0	0	87*
Cc1ccc2nc(/C(C#N)=C\c3ccc(N4CCCCC4)c([N+](=O)[O-])c3)[nH]c2c1	-1	56*	79*	0	6	1	64*
Cc1sc2ncnc(NCC(C)(C)N3CCOCC3)c2c1C	-8	80*	30	-1	-8	5	84*
N#C/C(=C(/O)c1ccc2c(c1)OCO2)c1nc2cc(C(F)(F)F)ccc2s1	4	84*	/	-4	1	0	94*
COC(=O)c1ccc(NC(=O)c2ccc3c(c2)NC(=O)C2CCCN32)cc1 (stereo unspecified)	/	/	/	-6	-3	/	/
O=C(CSc1ccc2ccccc2c1)Nc1ccncc1	6	84*	24	1	0	0	86*
COc1ccc(NC(=S)Nc2ccc(C)c(Cl)c2)cc1OC	13*	52*	13	-2	1	0	100*
Cc1ccc(OCCCC(=O)Nc2nc3ccccc3[nH]2)cc1	1	0	-14	0	2	0	/
Cc1ccc(C(=O)COC(=O)c2ccc3c(c2)C(=O)N(c2cccc4ncccc24)C3=O)cc1	2	1	39	-3	-1	0	/
CCOC(=O)c1sc2ccccc2c1NC(=O)c1coc2ccccc2c1=O	-1	4	21	8	7	0	/
SMILES	GRIN3A LBD mod	MPTP inh	CHOP inh	XBP1 UPR activ	UPR CHOP act	aDG glyco act	Rh123 counter
COc1cc(NC(=O)CSc2ncnc3c2cnn3Cc2ccccc2)cc(OC)c1	-3	54*	-35	1	1	0	28*
COc1ccccc1NC(=O)Nc1nnc(CC(=O)Nc2ccccc2C)s1	-17	-1	31	-2	3	1	/
O=C(CCN1C(=O)/C(=C/c2ccccc2Cl)SC1=S)NNC(=O)c1ccccc1O	10	7	/	3	0	0	/
Cc1ccc(S(=O)(=O)N2CC(O)C[C@H]2C(=O)OCC(=O)N2CCN(c3ccc(F)cc3)CC2)cc1C (stereo partly specified)	-1	0	/	/	/	0	/
Cc1csc2c(N3CCC(C(=O)O)CC3)ncnc12	1	2	22	0	0	0	/
CCN(CC)S(=O)(=O)c1ccc(C)c(NC(=S)Nc2cccc(S(=O)(=O)N3CCCCCC3)c2)c1	1	76*	54	-1	2	0	78*
O=S(=O)(c1cccc(NC(=S)N2CCN(c3cccc(Cl)c3)CC2)c1)C(F)F	26*	77*	70*	0	-3	1	86*
CC(C)Cn1c(/C=N/Nc2nc3ccccc3[nH]2)nc2ccccc21	-8	100*	-55	/	/	0	74*
COc1ccc(NC(=O)Nc2nnc(Cc3ccccc3)s2)cc1	-6	2	/	-1	0	0	/
COc1ccc(CCNC(=O)c2cc(-c3ccc(Cl)c(Cl)c3)oc2C)cc1	5	91*	15	-3	0	0	91*
COc1ccc(S(=O)(=O)Nc2ccc(Cc3ccncc3)cc2)cc1OC	-1	66*	/	0	2	0	78*
O=C(CSc1ccc(Br)cc1)Nc1ccccc1N1CCOCC1	4	0	/	-5	1	0	/
O=C1/C(=C/c2cccc([N+](=O)[O-])c2)CSc2ccc(Cl)cc21	-7	6	16	7	1	0	/
COc1cc(CNCCc2c[nH]c3ccccc23)ccc1OCc1ccc(F)cc1	-3	70*	88*	3	1	3	-25
Cc1ccc(NC(=S)NNC(=S)Nc2cccc(C(F)(F)F)c2)cc1	34*	73*	61	1	1	0	53*
CCOC(=O)/C(C#N)=C/c1ccc(OCC(=O)Nc2ccc(C)c(C)c2)c(OC)c1	-1	-1	40	-2	5	0	/
O=C1N/C(=C/c2ccc(N3CCOCC3)o2)C(=O)N1c1ccccc1	2	2	-25	/	/	0	/
Cc1ccc(-c2nc(CSc3nc4ccccc4c(=O)n3C)cs2)cc1	-2	100*	29	-2	0	2	45*
Cc1nc2ccccn2c1C(=O)CSc1ccc(Cl)cc1Cl	-7	72*	45	2	0	1	4
CCOc1ncccc1C(=O)NCC(c1ccco1)N1CCCCC1 (stereo unspecified)	-1	-1	/	-3	0	0	/

Source: PubChem
